# Experimental data: ChEMBL document CHEMBL4818983, “Structure-activity relationship and hypoglycemic activity of tricyclic matrines with advantage of treating diabetic nephropathy” (Eur J Med Chem, 2020)
# The source made the active and inactive calls. No cut-off for these calls is given here.
# Experiments:
# HepG2 [1] = test: Increase in glucose consumption in human HepG2 cells assessed as Gx/GDMSO ratio at 25 uM by glucose oxidase assay; assay type: functional
# In short: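 HepG2 glucose consumption screen. Test compounds at 25 μM, metformin at 5 mM. Activity expressed as ratio of glucose consumption to DMSO-treated cells (Gx/G_DMSO).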
# Mus musculus [2] = test: Antidiabetic activity in KK-Ay mouse assessed as effect on AGE level at 50 mg/kg, po for 24 hrs by ELISA (Rvb 2.85 +/- 0.92 ug/ml); assay type: functional
# [3] = Acute toxicity in po dosed Kunming mouse administered as single dose measured for 7 days; assay type: organism-based; conditions: in vivo, time 7 day
# In short: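 Kunming mice each received one oral dose at 250, 500, 750 or 1000 mg·kg^-1 and were closely monitored for 7 days. The median lethal dose (LD50) was estimated from this single-dose experiment.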
# [4] = Acute toxicity in Kunming mouse assessed as effect on blood GOT level at 250 to 1000 mg/kg, po administered as single dose measured for 7 days; assay type: organism-based; conditions: in vivo, 168 h, dose 250-1000 mg/kg, time 7 day
# In short: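 Kunming mice each received one oral dose at 250, 500, 750 or 1000 mg·kg^-1 and were closely monitored for 7 days. At the end, blood was sampled and GOT, GPT, BUN and CRE were measured […] as liver and kidney function markers.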
# Mus musculus [5] = test: Antidiabetic activity in KK-Ay mouse assessed as effect on insulin level at 100 mg/kg, […] by ELISA (reference value: 226 +/- 15.5 mU/l); assay type: functional
# Mus musculus [6] = test: Antidiabetic activity in KK-Ay mouse assessed as effect on cholesterol level at 50 mg/kg, […] by ELISA (reference value: 7.38 +/- 1.03 mM); assay type: functional
# Mus musculus [7] = test: Antidiabetic activity in KK-Ay mouse assessed as effect on Triglycerides level at 50 mg/kg, […] by ELISA (reference value: 4.01 +/- 1.83 mM); assay type: functional
# Mus musculus [8] = test: Antidiabetic activity in KK-Ay mouse assessed as effect on serum Creatinine level at 50 mg/kg, po for 24 hrs by ELISA (reference value: 124 +/- 35.1 uM); assay type: functional
# Mus musculus [9] = test: Antidiabetic activity in KK-Ay mouse assessed as effect on serum Creatinine level at 100 mg/kg, po for 24 hrs by ELISA (reference value: 124 +/- 35.1 uM); assay type: functional
# Mus musculus [10] = test: Antidiabetic activity in KK-Ay mouse assessed as effect on BUN level at 50 mg/kg, po for 24 hrs by ELISA (reference value: 12.8 +/- 2.97 mM); assay type: functional
# Mus musculus [11] = test: Antidiabetic activity in KK-Ay mouse assessed as effect on BUN level at 100 mg/kg, po for 24 hrs by ELISA (reference value: 12.8 +/- 2.97 mM); assay type: functional
# Mus musculus [12] = test: Anti-diabetic activity in overnight fasted diabetic KK-Ay mouse assessed as reduction in blood glucose AUC at 5 mg/kg, po […] measured after 35 days by oral glucose tolerance test; assay type: functional, organism-based
# In short: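 KK-Ay mice orally treated with 50 or 100 mg/kg compound or 5 mg/kg rosiglitazone, C57BL/6J as normal controls. After 35 days of treatment, oral glucose tolerance test and insulin tolerance test run. Blood glucose plotted against time, AUC calculated. Mean ± SD, 8-9 mice per group.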
# [13] = Effect on high fat diet-fed KK-Ay mouse model of obesity and diabetes assessed as water intake at 50 mg/kg, po (reference value: 21.2 +/- 4.17 ml/day); assay type: ADME, organism-based; conditions: in vivo
# In short: (§1)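 KK-Ay mice on lipogenic diet, with C57BL/6J mice as normal controls, dosed orally at 50 or 100 mg/kg (test) or 5 mg/kg (RGZ). Food intake (g/day), water intake (mL/day) and body weight recorded before and after treatment; body weight gain calculated. Mean±SD, 8-9 mice per group.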
# [14] = Effect on high fat diet-fed KK-Ay mouse model of obesity and diabetes assessed as water intake at 100 mg/kg, po (reference value: 21.2 +/- 4.17 ml/day); assay type: ADME, organism-based; conditions: in vivo; in short: as §1
# [15] = Effect on high fat diet-fed po dosed C57BL/6J mouse model of obesity and diabetes assessed as total body weight gain; assay type: organism-based; conditions: in vivo
# [16] = Effect on high fat diet-fed KK-Ay mouse model of obesity and diabetes assessed as total body weight gain at 100 mg/kg, po (reference value: 43.5 +/- 5.24 g); assay type: ADME, organism-based; conditions: in vivo; in short: as §1
# Mus musculus [17] = test: Anti-diabetic activity in high fat diet-fed KK-Ay mouse model of obesity and diabetes assessed as reduction in total protein level in urine at 50 to 100 mg/kg, po measured after 24 hrs; assay type: functional, organism-based; conditions: dose 50-100 mg/kg
# In short: (§2)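 Before study end, 24-h urine collected from C57BL/6J controls and KK-Ay mice (untreated, oral 50 or 100 mg/kg compound, or 5 mg/kg rosiglitazone). Volume, glucose, total protein and microalbumin measured by kits. Mean ± SD, 8-9 mice per group, vs C57BL/6J or untreated KK-Ay.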
# Mus musculus [18] = organism: Mus musculus; test: Anti-diabetic activity in high fat diet-fed C57BL/6J mouse model of obesity and diabetes assessed as reduction in urine glucose level measured after 24 hrs; assay type: functional, organism-based; in short: as §2
# Mus musculus [19] = organism: Mus musculus; test: Anti-diabetic activity in high fat diet-fed C57BL/6J mouse model of obesity and diabetes assessed as […] in total protein level in urine measured after 24 hrs; assay type: functional, organism-based; in short: as §2
# Mus musculus [20] = organism: Mus musculus; test: Anti-diabetic activity in high fat diet-fed C57BL/6J mouse model of obesity and diabetes assessed as decrease in microalbumin level in urine measured after 24 hrs; assay type: functional, organism-based; in short: as §2
# Mus musculus [21] = test: Anti-diabetic activity in high fat diet-fed KK-Ay mouse model of obesity and diabetes assessed as reduction in microalbumin level in urine at 50 to 100 mg/kg, po measured after 24 hrs; assay type: functional, organism-based; conditions: dose 50-100 mg/kg; in short: as §2
# HepG2 [22] = test: Induction of glycolysis in human HepG2 cells assessed as reduction in cellular ATP production at 10 to 40 uM measured after 24 hrs; assay type: functional, cell-based; conditions: dose 10-40 µM
# In short: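 HepG2 cells treated 24 h at the indicated concentrations; RGZ as reference. Supernatants used for glucose consumption and lactate release; lysed cells used for ATP, normalized to protein content. Mean ± SD of 3 or 4 separate experiments; compared with DMSO.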
# L6 = test: Increase in glucose consumption in rat L6 cells at 10 to 40 uM measured after 24 hrs; assay type: functional, cell-based; conditions: dose 10-40 µM
# In short: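 L6 myotubes treated with DMSO, compound or RGZ (20 μM) at the indicated concentrations for 24 h. Culture supernatants assayed for glucose consumption and lactate release; lysed cells assayed for ATP, normalized to protein. Mean ± SD of 3 independent experiments vs DMSO.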
# HepG2 [23] = test: Cytotoxicity against human HepG2 cells upto 160 uM after 24 hrs by MTT assay; assay type: cell-based; conditions: hepg2, 24 h
# In short: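 HepG2 cells exposed to compound; cell growth measured; CC50 derived from the concentration–growth relationship.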
# HepG2 [24] = test: Induction of glycolysis in human HepG2 cells assessed as increase in lactate release at 10 to 40 uM measured after 24 hrs; conditions: dose 10-40 µM
# Mus musculus [25] = test: Anti-diabetic activity in high fat diet-fed KK-Ay mouse model of obesity and diabetes assessed as reduction in urine glucose level at 50 to 100 mg/kg, po measured after 24 hrs; conditions: dose 50-100 mg/kg
smiles,measurement,setting,value
CCCC[C@@H]1[C@H]2CCCN3CCC[C@@H](CN1S(=O)(=O)c1ccc(C(F)(F)F)cc1)[C@@H]23,Ratio,HepG2 [1],1.49
same,Activity,Mus musculus [2],1.59 µg/mL
same,LD50 at 168 h,[3],1000 mg/kg
same,Activity,[4],Non-Toxic
same,Activity,Mus musculus [5],128 mU/L
same,Activity,Mus musculus [6],7.05 mM
same,Activity,Mus musculus [7],2.89 mM
same,Activity,Mus musculus [8],88.8 µM
same,Activity,Mus musculus [9],70.4 µM
same,Activity,Mus musculus [10],12.7 mM
same,Activity,Mus musculus [11],12.4 mM
same,Activity,Mus musculus [12],Active
same,Activity,[13],13.8 mL/day
same,Activity,[14],11.9 mL/day
same,Activity,[15],3.42 g
same,Activity,[16],2.53 g
same,Activity,Mus musculus [17],Active
same,Activity,Mus musculus [18],Active
same,Activity,Mus musculus [19],inactive
same,Activity,Mus musculus [20],inactive
same,Activity,Mus musculus [21],Active
same,Activity,HepG2 [22],Dose-Dependent Effect
same,Activity,L6,Dose-Dependent Effect
same,Activity,HepG2 [23],Non-Toxic
same,Activity,HepG2 [24],Dose-Dependent Effect
same,Activity,Mus musculus [25],Active
